In the library only some 1.3% were active in any assay of this set; here they are far more common.
Diaphorase act – compounds boosting diaphorase resazurin reduction – biochemical, uHTS, resorufin fluorescence, counter-screen for diaphorase-coupled primary assays, primary screen | AID 1229, 2008 | Diaphorase/resazurin coupled assay, 16 min; active compounds read high; 1 = vehicle wells, 0 = NADH-free wells | activation factor at 20 µM | hit rate 0.005% among 190,000;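 active = diaphorase activity raised at least twofold by the compound at 20 µM; inactive = activation factor below 2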
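Material: purified diaphorase enzyme from Clostridium kluyveri; Also added: 0.114 mM NADH and 0.1 mM resazurin, final amounts; Doses: single compound dose of 20 µM, 1% DMSO final; Times: 16 min enzyme reaction, ambient temperature; Detection: resorufin fluorescence, excitation 544 nm, emission 590 nm; Measure: increased resorufin signal from activators or reducing compounds.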
G6PDH counter – L. mesenteroides G6PDH inhibitors, counter-screen for G6PDH-coupled screening assays, biochemical, Leuconostoc mesenteroides enzyme; glucose-6-phosphate dehydrogenase [Leuconostoc mesenteroides]; Purified L. mesenteroides G6PDH, diaphorase/resazurin coupled fluorescence, 45 min; inhibition, % at 5 µM; hit rate 0.12% among 200,000; AID 1020, 2008; in the data active = inhibition above about 50%
HKDC1 inhibitor – HKDC1 hexokinase inhibitors, primary screen, biochemical, fluorescence, uHTS | Q2TB90 | recombinant HKDC1, G6PDH/diaphorase resazurin coupled fluorescence | inhibition, % at 20 µM | hit rate 0.16% among 340,000 | AID 493160, 2011;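 active = inhibition above about 35% when tested at 20 µM, limit read from the data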;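 note: plate controls were DMSO wells with enzyme for no effect and DMSO wells lacking enzyme for full effect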
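Material – in-house recombinant HK5 (HKDC1) enzyme · Quantity – HKDC1 at 5 µg/mL · Buffer or medium – pH 8.0 Tris buffer with 10 mM MgCl2 · Reagent – glucose with 1 mM ATP · Dosing – single 20 µM dose · Times – reaction time 90 min, room temperature, protected from light · Technique – resorufin fluorescence at 613 nm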
PfG6PD inh – PfG6PD enzyme inhibitors, primary screen, biochemical, fluorescence intensity, uHTS; glucose-6-phosphate dehydrogenase-6-phosphogluconolactonase (Plasmodium falciparum 3D7); PfGluPho enzyme, NADPH resazurin-diaphorase fluorescence; inhibition, % at 20 µM; hit rate 0.78% among 350,000;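 active = inhibition reaching at least a set limit at 20 µM in the primary screen, cut at about 59% in these data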;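 note: 0% = DMSO wells with substrate and 100% = DMSO wells lacking glucose-6-phosphate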
Diaph inh CS – diaphorase inhibitors and chemical oxidizers, primary screen, counter-screen for diaphorase-coupled primary assays, biochemical, uHTS, resorufin fluorescence; diaphorase resazurin-to-resorufin fluorescence, NADH, 16 min; bacterial (C. kluyveri) enzyme, not human; hit rate 0.69% among 190,000; inhibition, % at 20 µM; AID 1217, 2008;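 active = primary screen inhibition at 20 µM above a set limit, cut at about 50% in these data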;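 note: plate controls were DMSO with full reaction for no effect and wells lacking NADH for full effect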
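Test system: bacterial diaphorase enzyme (C. kluyveri); Quantity: 0.14 U/mL diaphorase, enzyme working solution; Times: reaction incubation of 16 min at room temperature; Measured by: fluorescence of resorufin formed from resazurin, Ex 544/Em 590 nm; Benchmarks: positive control minus NADH, DMSO neutral control.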
PfGluPho conf – PfG6PD inhibitors, hit retest, confirmation, biochemical, fluorescence intensity, single concentration. shares compounds with PfG6PD inh. recombinant PfGluPho, NADPH-diaphorase-resazurin fluorescence. inhibition, % at 20 µM. hit rate 34% among 2,400. AID 504753, 2011;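 active = inhibition of at least 50% at 20 µM in any single replicate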;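 note: 0% = DMSO with substrate and 100% = DMSO lacking glucose-6-phosphate substrate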
Diaphorase 10uM – diaphorase inhibitors and chemical oxidizers, confirmation, counter-screen for P. falciparum G6PD inhibitor project, biochemical, fluorescence intensity, 10 µM NADPH; shares compounds with PfG6PD inh; diaphorase-coupled resazurin reduction, NADPH 10 uM; inhibition, % at 20 µM; hit rate 39% among 820; AID 504862, 2011;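 active = average inhibition reaching 50% or more with the compound at 20 µM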;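 note: resorufin red fluorescence formed as diaphorase reduces resazurin using NADPH; 0% = DMSO with enzyme and 100% = DMSO without enzyme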
Diaph ctr 30uM – diaphorase inhibitors and chemical oxidizers, confirmation, counter-screen for P. falciparum G6PD inhibitor project, biochemical, fluorescence intensity, 30 µM NADPH | inhibition, % at 20 µM | hit rate 29% among 820 | AID 504863, 2011 | shares compounds with PfG6PD inh | Diaphorase/resazurin coupled assay, resorufin fluorescence;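 active = inhibition averaging 50% or more, tested at 20 µM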;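 note: 0% = DMSO with enzyme and 100% = DMSO wells lacking diaphorase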
Numbers without * were called inactive.

For Cc1cc(C=C2C(=O)c3ccccc3C2=O)c(C)n1-c1ccc(C(=O)O)cc1 the results were Diaphorase act 0.9, G6PDH counter 5, HKDC1 inhibitor 4, PfG6PD inh 100*, Diaph inh CS 7, PfGluPho conf 73*, Diaphorase 10uM 54* and Diaph ctr 30uM 61*.
Screening CC(C)C(=O)N1CCN(c2ccc(NC(=O)c3ccc4c(c3)OCCO4)cc2Cl)CC1 returned Diaphorase act 0.8, G6PDH counter 20, HKDC1 inhibitor -5, PfG6PD inh 68*, Diaph inh CS 18 and PfGluPho conf 29.
For CCOC(=O)c1ccc(-n2c(N)c(C(=O)NCc3ccco3)sc2=S)cc1 the results were Diaphorase act 0.8, G6PDH counter 4, HKDC1 inhibitor -12, PfG6PD inh 83*, Diaph inh CS 25 and PfGluPho conf 38.
Cc1cc2cc(C)c3nnc(SCC(=O)NCc4ccc5c(c4)OCO5)n3c2cc1C was read as Diaphorase act 0.6, G6PDH counter 6, HKDC1 inhibitor 31, PfG6PD inh -3 and Diaph inh CS 38.
`Cc1cccc(NC(=O)CNC(=O)C(NC(=O)Cc2ccccc2)C(C)C)c1C` (centres undefined) gave HKDC1 inhibitor -8 and PfG6PD inh 6.
For CC1(NC(=S)Nc2ccc3ccccc3c2)CCS(=O)(=O)C1 (centres undefined) the results were HKDC1 inhibitor 4 and PfG6PD inh 7.
CC1(C)CC(=O)C2=C(C1)NC(=S)C(C#N)C21CCCCC1 (centres undefined) was read as HKDC1 inhibitor 2, PfG6PD inh 76* and PfGluPho conf 18.
For Cc1n[nH]c(C)c1CCC(=O)N/N=C/c1c[nH]c2ccccc12 the results were HKDC1 inhibitor -5 and PfG6PD inh 8.
`N#Cc1ccc(OCc2nnc3n2CCCCC3)cc1` gave Diaphorase act 1.2, G6PDH counter 3, HKDC1 inhibitor -5, PfG6PD inh -7 and Diaph inh CS -16.
Screening CCOc1ccc(NC2=CC(=O)C(=O)c3ccccc32)cc1 returned HKDC1 inhibitor 22 and PfG6PD inh 29.
COc1ccc(C(=O)Oc2c(CN3CCOCC3)cc(Cl)c3cccnc23)cc1 was read as Diaphorase act 0.9, G6PDH counter 10, HKDC1 inhibitor 3, PfG6PD inh -12 and Diaph inh CS 14.
COCC(C)n1c(C)cc(C(=O)CSc2nc(C)c(C)c(C)n2)c1C (centres undefined) was read as HKDC1 inhibitor -2, PfG6PD inh 60* and PfGluPho conf -12.
For O=C(CSc1nnc(SCc2ccccc2)s1)N/N=C/c1c[nH]c2ccccc12 the results were Diaphorase act 0.8, G6PDH counter 1, HKDC1 inhibitor -3, PfG6PD inh 24 and Diaph inh CS 22.
COCCN(C(=S)Nc1cccc(OC)c1)C(C)c1cccs1 (centres undefined) was read as Diaphorase act 1, G6PDH counter 3, HKDC1 inhibitor -12, PfG6PD inh 19 and Diaph inh CS 4.
Screening O=C(Nc1ccccc1C(=O)N/N=C/c1ccc(F)cc1)c1ccccc1Br returned Diaphorase act 0.9, G6PDH counter 0, HKDC1 inhibitor 1, PfG6PD inh 104*, Diaph inh CS 14, PfGluPho conf 84*, Diaphorase 10uM 69* and Diaph ctr 30uM 59*.
Screening COc1ccc(N=Nc2ccc(N)nc2N)cc1 returned HKDC1 inhibitor 0 and PfG6PD inh 22.

From PubChem
